Data reported in ChEMBL document CHEMBL1137398, “Synthesis and immunobiological activity of an original series of acyclic lipid a mimics based on a pseudodipeptide backbone” (J Med Chem, 2006).
Converted amounts (≈) assume the structure as drawn. The source made the active and inactive calls. The rule behind the calls is not given here.

Columns and labels:
Macrophage = test: Induction of NO production in murine macrophage; format: functional, cell-based; settings: Mus musculus
Method in brief: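 Bone-marrow macrophages from six-week-old male C57BL/6 mice, differentiated 8 d in DMEM with 20% horse serum and 30% L929 supernatant. Then set to 700 000 cells/mL in DMEM with 5% FCS. Serially diluted compounds were incubated with cells in triplicate for 22 h at 37 °C, 8% CO₂. Supernatant nitrite measured by Griess reaction at 562 nm (reference 690 nm) against a standard curve. Reported as mean ± SD dose-response.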

Limulus = test: Endotoxicity against horseshoe crab blood at 0.1 mg/mL by LAL chromogenic assay; format: toxicity, organism-based; settings: limulus polyphemus
Method in brief: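 LAL chromogenic endotoxin assay with compound at 0.1 mg/mL. Average of three independent experiments.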

PBMC [1] = test: Antagonist effect on LPS-induced IL6 production in human PBMC at 2 ug/mL; format: functional, cell-based
Method in brief: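 Human PBMC from healthy donor buffy coat, isolated on Ficoll (1.077 g/mL). Cultured at 1 × 10⁶ viable cells/well in RPMI-1640 with 10% FCS, penicillin/streptomycin and L-glutamine. Pre-incubated 90 min at 37 °C, 5% CO₂ with compound at final 0.02, 0.2, 2 or 20 µg/mL. E. coli LPS (055:B5) then added at 0.01 µg/mL. After 24 h, supernatant IL-6 measured by ELISA.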

PBMC [2] = test: Induction of IL6 production in human PBMC at 20 ug/ml relative to LPS; format: functional, cell-based
Method in brief: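 Human PBMC isolated on Ficoll from donor buffy coat. Cultured at 1 × 10⁶ viable cells/well in RPMI-1640 with 10% FCS and antibiotics. Incubated at 37 °C, 5% CO₂ with compound at final 20 µg/mL. Controls were medium alone and E. coli LPS (055:B5). Supernatant harvested at 24 h and IL-6 measured by ELISA; detection limit 10 pg/mL.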

Oryctolagus cuniculus [3] = test: Induction of pyrogenicity in rabbit assessed as increase in temperature at 0.01 mg/kg, iv; format: functional, organism-based; set-up: dose 0.01 mg/kg
Method in brief: (§1)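 Rabbit pyrogenicity test, iv injection, with water as control. Read-out is the summed temperature rise in three rabbits (°C), scored pass, inconclusive or fail.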

Oryctolagus cuniculus [4] = test: Induction of pyrogenicity in rabbit assessed as increase in temperature at 0.001 mg/kg, iv; format: functional, organism-based; set-up: dose 0.001 mg/kg; method in brief: as §1
Oryctolagus cuniculus [5] = test: Induction of pyrogenicity in rabbit assessed as increase in temperature at 0.1 mg/kg, iv; format: functional, organism-based; set-up: dose 0.1 mg/kg; method in brief: as §1

| SMILES | EC50 (Macrophage) | Activity (Limulus) | Activity (PBMC [1]) | Activity (PBMC [2]) | Activity (Oryctolagus cuniculus [3]) | Activity (Oryctolagus cuniculus [4]) | Activity (Oryctolagus cuniculus [5]) |
| --- | --- | --- | --- | --- | --- | --- | --- |
| CCCCCCCCCCCC(=O)O[C@H](CCCCCCCCCCC)CC(=O)N[C@@H](CCOP(=O)(O)O)C(=O)NCCC[C@H](COP(=O)(O)O)NC(=O)C[C@H](O)CCCCCCCCCCC | 0.15 µg/mL (≈ 0.148 µM) | 240 EU/ml | Active | inactive |  |  |  |
| CCCCCCCCCCCC(=O)O[C@H](CCCCCCCCCCC)CC(=O)N[C@H]1[C@H](OC[C@H]2O[C@H](OP(=O)(O)O)[C@H](NC(=O)C[C@H](O)CCCCCCCCCCC)[C@@H](O)[C@@H]2O)O[C@H](CO)[C@@H](OP(=O)(O)O)[C@@H]1O [DEFOSLIMOD] | 0.025 µg/mL (≈ 0.022 µM) |  |  |  |  |  |  |
| CCCCCCCCCCCC(=O)O[C@H](CCCCCCCCCCC)CC(=O)N[C@H](CCOP(=O)(O)O)C(=O)NCCC[C@H](COP(=O)(O)O)NC(=O)C[C@H](O)CCCCCCCCCCC | 0.55 µg/mL (≈ 0.542 µM) | 1072 EU/ml | Active | inactive |  |  |  |
| CCCCCCCCCCCC(=O)O[C@H](CCCCCCCCCCC)CC(=O)NC(CCOP(=O)(O)O)C(=O)NCCC[C@H](COP(=O)(O)O)NC(=O)C[C@H](O)CCCCCCCCCCC (mixture of isomers) | 0.083 µg/mL | 874 EU/ml | Active | inactive | inactive | inactive |  |
| CCCCCCCCCCCC(=O)O[C@H](CCCCCCCCCCC)CC(=O)NC(CCOP(=O)(O)O)C(=O)NCCC[C@H](CO)NC(=O)C[C@H](O)CCCCCCCCCCC (mixture of isomers) | 3.53 µg/mL | 16238 EU/ml | inactive |  | inactive | inactive | Active |
| CCCCCCCCCCCC(=O)O[C@H](CCCCCCCCCCC)CC(=O)N[C@H](CCOP(=O)(O)O)C(=O)NCCC[C@H](CO)NC(=O)C[C@H](O)CCCCCCCCCCC | 1.85 µg/mL (≈ 1.98 µM) | 14257 EU/ml | inactive |  |  |  |  |
| CCCCCCCCCCCC(=O)O[C@H](CCCCCCCCCCC)CC(=O)N[C@@H](CCOP(=O)(O)O)C(=O)NCCC[C@H](CO)NC(=O)C[C@H](O)CCCCCCCCCCC | 6.86 µg/mL (≈ 7.34 µM) | 9320 EU/ml | inactive |  |  |  |  |
